{"source": "ChEMBL document CHEMBL1123829", "about": "“Resolved cis-10-hydroxy-4-n-propyl-1,2,3,4,4a,5,6,10b- octahydrobenzo[f]quinoline : central serotonin stimulating properties” (1987)", "key": {"Rattus norvegicus [1]": {"species": "Rattus norvegicus", "test": "Compound was tested for Dopa accumulation in corpus striatum(brain) of reserpinized rat; I = Inactive", "assay_type": "functional, organism-based"}, "Rattus norvegicus [2]": {"species": "Rattus norvegicus", "test": "Compound was tested for Dopa accumulation in hemispheres (brain) of reserpinized rat; I = Inactive", "assay_type": "functional, organism-based"}, "Rattus norvegicus [3]": {"species": "Rattus norvegicus", "test": "Compound was tested for Dopa accumulation in limbic system(brain) of reserpinized rat; I = Inactive", "assay_type": "functional, organism-based"}, "Rattus norvegicus [4]": {"tested_on": "Rattus norvegicus", "test": "Compound was tested for 5-HTP accumulation in limbic system(brain) of reserpinized rat; A partial agonistic response at a dose of 12.5 uM/kg", "assay_type": "functional, organism-based", "conditions": "filed as partial agonist"}, "Rattus norvegicus [5]": {"tested_on": "Rattus norvegicus", "test": "Compound was tested for Dopa accumulation in corpus striatum(brain) of reserpinized rat; A partial agonistic response at a dose of 25 uM/kg", "assay_type": "functional, organism-based", "conditions": "filed as partial agonist"}, "Rattus norvegicus [6]": {"tested_on": "Rattus norvegicus", "test": "Compound was tested for Dopa accumulation in hemispheres (brain) of reserpinized rat; A partial agonistic response at a dose of 50 uM/kg", "assay_type": "functional, organism-based", "conditions": "filed as partial agonist"}, "Rattus norvegicus [7]": {"tested_on": "Rattus norvegicus", "test": "Compound was tested for Dopa accumulation in limbic system(brain) of reserpinized rat; A partial agonistic response at a dose of 12.5 uM/kg", "assay_type": "functional, organism-based", "conditions": "filed as partial agonist"}, "Rattus norvegicus [8]": {"tested_on": "Rattus norvegicus", "test": "Compound was tested for 5-HTP accumulation in corpus striatum(brain) of reserpinized rat; A partial agonistic response at a dose of 25 uM/kg", "assay_type": "functional, organism-based", "conditions": "filed as partial agonist"}, "Rattus norvegicus [9]": {"tested_on": "Rattus norvegicus", "test": "Compound was tested for 5-HTP accumulation in hemispheres (brain) of reserpinized rat; A partial agonistic response at a dose of 50 uM/kg", "assay_type": "functional, organism-based", "conditions": "filed as partial agonist"}, "Rattus norvegicus [10]": {"species": "Rattus norvegicus", "test": "Compound was tested for 5-HTP accumulation in limbic system(brain) of reserpinized rat.", "assay_type": "functional", "method_in_brief": "(§1)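 Male Sprague-Dawley rats (200–300 g), pretreated with reserpine in glacial acetic acid/5.5% glucose. Compounds were given sc in saline at neutral pH. 5-HTP in striatum, limbic system or hemispheres was measured by HPLC with electrochemical detection. Dose-response curves used 4–6 dose levels per substance and region, with 95% confidence limits by modified probit analysis.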"}, "Rattus norvegicus [11]": {"species": "Rattus norvegicus", "test": "Compound was tested for 5-HTP accumulation in corpus striatum(brain) of reserpinized rat.", "assay_type": "functional", "method_in_brief": "as §1"}, "Rattus norvegicus [12]": {"species": "Rattus norvegicus", "test": "Compound was tested for 5-HTP accumulation in hemispheres (brain) of reserpinized rat; I = Inactive", "assay_type": "functional", "method_in_brief": "as §1"}, "Rattus norvegicus [13]": {"species": "Rattus norvegicus", "test": "Compound was tested for 5-HTP accumulation in corpus striatum (brain) of reserpinized rat.", "assay_type": "functional", "method_in_brief": "as §1"}, "Rattus norvegicus [14]": {"species": "Rattus norvegicus", "test": "Compound was tested for Dopa accumulation in limbic system (brain) of reserpinized rat; I = Inactive", "assay_type": "functional, organism-based"}, "Rattus norvegicus [15]": {"species": "Rattus norvegicus", "test": "Compound was tested for 5-HTP accumulation in hemispheres (brain) of reserpinized rat.", "assay_type": "functional", "method_in_brief": "as §1"}, "Rattus norvegicus [16]": {"species": "Rattus norvegicus", "test": "Compound was tested for 5-HTP accumulation in limbic system (brain) of reserpinized rat.", "assay_type": "functional", "method_in_brief": "as §1"}, "Rattus norvegicus [17]": {"species": "Rattus norvegicus", "test": "Compound was tested for 5-HTP accumulation in corpus striatum(brain) of reserpinized rat", "assay_type": "functional", "method_in_brief": "as §1"}, "Rattus norvegicus [18]": {"species": "Rattus norvegicus", "test": "Compound was tested for 5-HTP accumulation in hemispheres (brain) of reserpinized rat", "assay_type": "functional", "method_in_brief": "as §1"}, "Rattus norvegicus [19]": {"species": "Rattus norvegicus", "test": "Compound was tested for 5-HTP accumulation in limbic system(brain) of reserpinized rat", "assay_type": "functional", "method_in_brief": "as §1"}}, "note": "Activity calls are given as the source filed them. No cut-off for these calls is given here.", "data": [{"smiles": "CCCN1CCCC2c3c(O)cccc3CCC21", "note": "(stereo in doubt) [listing 1 of 2 here]", "values": [{"measurement": "ED50", "setting": "Rattus norvegicus [1]", "result": "inactive"}, {"measurement": "ED50", "setting": "Rattus norvegicus [2]", "result": "inactive"}, {"measurement": "ED50", "setting": "Rattus norvegicus [3]", "result": "inactive"}]}, {"smiles": "CCCN1CCCC2c3c(O)cccc3CCC21", "note": "(centres undefined)", "values": [{"measurement": "ED50", "setting": "Rattus norvegicus [4]", "result": "Partial agonist"}, {"measurement": "ED50", "setting": "Rattus norvegicus [5]", "result": "Partial agonist"}, {"measurement": "ED50", "setting": "Rattus norvegicus [6]", "result": "Partial agonist"}, {"measurement": "ED50", "setting": "Rattus norvegicus [7]", "result": "Partial agonist"}, {"measurement": "ED50", "setting": "Rattus norvegicus [8]", "result": "Partial agonist"}, {"measurement": "ED50", "setting": "Rattus norvegicus [9]", "result": "Partial agonist"}]}, {"smiles": "CCCN1CCCC2c3c(O)cccc3CCC21", "note": "(stereo in doubt; 4) [listing 1 of 2 here]", "values": [{"measurement": "ED50", "setting": "Rattus norvegicus [1]", "result": "inactive"}, {"measurement": "ED50", "setting": "Rattus norvegicus [2]", "result": "inactive"}, {"measurement": "ED50", "setting": "Rattus norvegicus [3]", "result": "inactive"}]}, {"smiles": "CCCN1CCCC2c3c(O)cccc3CCC21", "note": "(stereo in doubt; 4) [listing 2 of 2 here]", "values": [{"measurement": "ED50", "setting": "Rattus norvegicus [10]", "result": 3.4, "unit": "µmol/kg"}, {"measurement": "ED50", "setting": "Rattus norvegicus [11]", "result": 3.4, "unit": "µmol/kg"}, {"measurement": "ED50", "setting": "Rattus norvegicus [12]", "result": 4.5, "unit": "µmol/kg"}]}, {"smiles": "CCCN(CCC)[C@@H]1CCc2cccc(O)c2[C@@H]1C", "values": [{"measurement": "ED50", "setting": "Rattus norvegicus [1]", "result": "inactive"}, {"measurement": "ED50", "setting": "Rattus norvegicus [2]", "result": "inactive"}, {"measurement": "ED50", "setting": "Rattus norvegicus [13]", "result": 0.04, "unit": "µmol/kg"}, {"measurement": "ED50", "setting": "Rattus norvegicus [14]", "result": "inactive"}, {"measurement": "ED50", "setting": "Rattus norvegicus [15]", "result": 0.09, "unit": "µmol/kg"}, {"measurement": "ED50", "setting": "Rattus norvegicus [16]", "result": 0.09, "unit": "µmol/kg"}]}, {"smiles": "CCCN1CCCC2c3c(O)cccc3CCC21", "note": "(stereo in doubt) [listing 2 of 2 here]", "values": [{"measurement": "ED50", "setting": "Rattus norvegicus [17]", "result": 3.63, "unit": "µmol/kg"}, {"measurement": "ED50", "setting": "Rattus norvegicus [18]", "result": 3.47, "unit": "µmol/kg"}, {"measurement": "ED50", "setting": "Rattus norvegicus [19]", "result": 2.57, "unit": "µmol/kg"}]}]}
